Measured values reported in ChEMBL document CHEMBL5661979, “Pharmacological inhibition of BMK1 suppresses tumor growth through promyelocytic leukemia protein” (Cancer Cell, 2010).

What was measured:
[1] = molecular target: Serine/threonine-protein kinase 10 (Homo sapiens, UniProt O94804); assay: Inhibition of LOK in human HeLa cells lysate pre incubated for 15 mins followed by ATP acyl phosphate probe addition and measured after 10 mins by LC-MS/MS analysis; assay type: subcellular
[2] = Inhibition of MAP3K5/MAP3K6/MAP3K15 in human HeLa cells lysate pre incubated for 15 mins followed by ATP acyl phosphate probe addition and measured after 10 mins by LC-MS/MS analysis; assay type: subcellular
[3] = molecular target: Serine/threonine-protein kinase 38 (Homo sapiens, UniProt Q15208); assay: Inhibition of NDR1 in human HeLa cells lysate pre incubated for 15 mins followed by ATP acyl phosphate probe addition and measured after 10 mins by LC-MS/MS analysis; assay type: subcellular
[4] = Inhibition of NEK6/7 in human HeLa cells lysate pre incubated for 15 mins followed by ATP acyl phosphate probe addition and measured after 10 mins by LC-MS/MS analysis; assay type: subcellular
[5] = molecular target: T1, Mitogen-activated protein kinase 14 (Homo sapiens, UniProt Q16539); assay: Inhibition of P38a interaction site in human HeLa cells lysate pre incubated for 15 mins followed by ATP acyl phosphate probe addition and measured after 10 mins by LC-MS/MS analysis; assay type: subcellular
[6] = molecular target: Protein kinase C theta type (Homo sapiens, UniProt Q04759); assay: Inhibition of PKCtheta in human HeLa cells lysate pre incubated for 15 mins followed by ATP acyl phosphate probe addition and measured after 10 mins by LC-MS/MS analysis; assay type: subcellular
[7] = molecular target: Cyclin-dependent kinase 9 (Homo sapiens, UniProt P50750); assay: Inhibition of CDK9 in human HeLa cells lysate pre incubated for 15 mins followed by ADP acyl phosphate probe addition and measured after 10 mins by LC-MS/MS analysis; assay type: subcellular
Procedure, shortened: (§1)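 KiNativ profiling in HeLa lysate (5 mg/mL total protein). Lysate incubated 15 min with inhibitor at 50, 10, 2, 0.8 or 0 μM. ATP or ADP acylphosphate probe then added (5 μM final) and reacted 10 min. Reaction stopped with urea and analysed by targeted MS, using up to four fragment ions per kinase peptide-probe conjugate. % inhibition taken against untreated lysate. Run in duplicate.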

[8] = molecular target: Macrophage-stimulating protein receptor (Homo sapiens, UniProt Q04912); assay: Inhibition of RON in human HeLa cells lysate at 50 uM pre incubated for 15 mins followed by ADP acyl phosphate probe addition and measured after 10 mins by LC-MS/MS analysis relative to control; assay type: subcellular; settings: time 25.0 min
[9] = molecular target: Calcium/calmodulin-dependent protein kinase kinase 1 (Homo sapiens, UniProt Q8N5S9); assay: Inhibition of CAMKK1 in human HeLa cells lysate at 50 uM pre incubated for 15 mins followed by ADP acyl phosphate probe addition and measured after 10 mins by LC-MS/MS analysis relative to control; assay type: subcellular; settings: time 25.0 min; procedure, shortened: as §1
[10] = molecular target: Serine/threonine-protein kinase Nek7 (Homo sapiens, UniProt Q8TDX7); assay: Inhibition of NEK7 in human HeLa cells lysate at 50 uM pre incubated for 15 mins followed by ADP acyl phosphate probe addition and measured after 10 mins by LC-MS/MS analysis relative to control; assay type: subcellular; settings: time 25.0 min
[11] = molecular target: Cyclin-dependent kinase 13 (Homo sapiens, UniProt Q14004); assay: Inhibition of CHED in human HeLa cells lysate at 10 uM pre incubated for 15 mins followed by ADP acyl phosphate probe addition and measured after 10 mins by LC-MS/MS analysis relative to control; assay type: subcellular; settings: time 25.0 min; procedure, shortened: as §1
[12] = molecular target: Tyrosine-protein kinase Fyn (Homo sapiens, UniProt P06241); assay: Inhibition of FYN in human HeLa cells lysate at 10 uM pre incubated for 15 mins followed by ADP acyl phosphate probe addition and measured after 10 mins by LC-MS/MS analysis relative to control; assay type: subcellular; settings: time 25.0 min
[13] = molecular target: MAP/microtubule affinity-regulating kinase 3 (Homo sapiens, UniProt P27448); assay: Inhibition of MARK3 in human HeLa cells lysate at 2 uM pre incubated for 15 mins followed by ADP acyl phosphate probe addition and measured after 10 mins by LC-MS/MS analysis relative to control; assay type: subcellular; settings: time 25.0 min
[14] = molecular target: Serine/threonine-protein kinase ULK2 (Homo sapiens) (UniProt Q8IYT8); assay: Inhibition of ULK2 in human HeLa cells lysate at 2 uM pre incubated for 15 mins followed by ADP acyl phosphate probe addition and measured after 10 mins by LC-MS/MS analysis relative to control; assay type: subcellular; settings: time 25.0 min
[15] = molecular target: Serine/threonine-protein kinase Aurora (Homo sapiens, UniProt Q96GD4+Q9UQB9+O14965); assay: Inhibition of AurA/AurB/AurC in human HeLa cells lysate at 50 uM pre incubated for 15 mins followed by ATP acyl phosphate probe addition and measured after 10 mins by LC-MS/MS analysis relative to control; assay type: subcellular; settings: time 25.0 min
Procedure, shortened: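 KiNativ-type profiling in HeLa lysate (5 mg/mL total protein). Lysate preincubated 15 min with inhibitor at 50, 10, 2, 0.8 or 0 μM, then ATP or ADP acylphosphate probe added (5 μM final) for 10 min. Reaction stopped with urea and analysed by targeted MS, using up to four fragment ions per kinase peptide-probe conjugate. % inhibition calculated against untreated lysate. Duplicate reactions.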

[16] = molecular target: Ribosomal protein S6 kinase alpha-5 (Homo sapiens, UniProt O75582); assay: Inhibition of MSK1 domain 1 in human HeLa cells lysate at 50 uM pre incubated for 15 mins followed by ATP acyl phosphate probe addition and measured after 10 mins by LC-MS/MS analysis relative to control; assay type: subcellular; settings: time 25.0 min
[17] = molecular target: T1, Mitogen-activated protein kinase 14; assay: Inhibition of P38alpha interaction site in human HeLa cells lysate at 50 uM pre incubated for 15 mins followed by ATP acyl phosphate probe addition and measured after 10 mins by LC-MS/MS analysis relative to control; assay type: subcellular; settings: time 25.0 min
[18] = Inhibition of NEK6/7 in human HeLa cells lysate at 10 uM pre incubated for 15 mins followed by ATP acyl phosphate probe addition and measured after 10 mins by LC-MS/MS analysis relative to control; settings: 25 min, condition cancer
[19] = molecular target: STE20-like serine/threonine-protein kinase (Homo sapiens, UniProt Q9H2G2); assay: Inhibition of SLK in human HeLa cells lysate at 2 uM pre incubated for 15 mins followed by ATP acyl phosphate probe addition and measured after 10 mins by LC-MS/MS analysis relative to control; assay type: subcellular; settings: time 25.0 min
[20] = molecular target: Tyrosine-protein kinase ABL (Homo sapiens, UniProt P00519+P42684); assay: Inhibition of ABL1/2 in human HeLa cells lysate at 2 uM pre incubated for 15 mins followed by ATP acyl phosphate probe addition and measured after 10 mins by LC-MS/MS analysis relative to control; assay type: subcellular; settings: time 25.0 min
Procedure, shortened: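 HeLa cell lysates (5 mg/mL total protein) were preincubated with inhibitor at 0, 0.8, 2, 10 or 50 μM for 15 min. ATP or ADP acylphosphate probe was then added (5 μM final) for 10 min, and reactions were stopped with urea. Up to four fragment ions per kinase probe-peptide were quantified by targeted MS. % inhibition was taken relative to untreated lysate. Run in duplicate.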

[21] = molecular target: Cyclin-dependent kinase 2 (Homo sapiens, UniProt P24941); assay: Inhibition of CDK2 in human HeLa cells lysate at 2 uM pre incubated for 15 mins followed by ATP acyl phosphate probe addition and measured after 10 mins by LC-MS/MS analysis relative to control; assay type: subcellular; settings: time 25.0 min; procedure, shortened: as §1
[22] = Plasma concentration in Sprague-Dawley rat at 2 mg/kg, po measured after 8 hrs by LC-MS/MS analysis; assay type: ADME, organism-based
[23] = Toxicity in C57Bl/6 mouse assessed as effect on urea nitrogen level at 50 mg/kg, ip for 14 days (reference value: 22 mg/dl); assay type: organism-based; settings: in vivo, 336 h, time 14 day

T1 sequence (Q16539 whole entry): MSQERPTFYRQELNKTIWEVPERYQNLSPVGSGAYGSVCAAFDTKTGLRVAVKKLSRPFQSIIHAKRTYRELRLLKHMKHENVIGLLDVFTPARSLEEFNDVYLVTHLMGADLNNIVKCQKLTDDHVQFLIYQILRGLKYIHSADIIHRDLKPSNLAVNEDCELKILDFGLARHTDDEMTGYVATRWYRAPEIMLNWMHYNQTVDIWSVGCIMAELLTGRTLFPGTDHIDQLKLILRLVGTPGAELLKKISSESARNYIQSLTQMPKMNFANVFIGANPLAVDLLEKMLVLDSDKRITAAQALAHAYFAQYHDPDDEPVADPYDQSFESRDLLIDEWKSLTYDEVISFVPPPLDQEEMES
Sequence of Protein kinase C theta type (Q04759 whole entry): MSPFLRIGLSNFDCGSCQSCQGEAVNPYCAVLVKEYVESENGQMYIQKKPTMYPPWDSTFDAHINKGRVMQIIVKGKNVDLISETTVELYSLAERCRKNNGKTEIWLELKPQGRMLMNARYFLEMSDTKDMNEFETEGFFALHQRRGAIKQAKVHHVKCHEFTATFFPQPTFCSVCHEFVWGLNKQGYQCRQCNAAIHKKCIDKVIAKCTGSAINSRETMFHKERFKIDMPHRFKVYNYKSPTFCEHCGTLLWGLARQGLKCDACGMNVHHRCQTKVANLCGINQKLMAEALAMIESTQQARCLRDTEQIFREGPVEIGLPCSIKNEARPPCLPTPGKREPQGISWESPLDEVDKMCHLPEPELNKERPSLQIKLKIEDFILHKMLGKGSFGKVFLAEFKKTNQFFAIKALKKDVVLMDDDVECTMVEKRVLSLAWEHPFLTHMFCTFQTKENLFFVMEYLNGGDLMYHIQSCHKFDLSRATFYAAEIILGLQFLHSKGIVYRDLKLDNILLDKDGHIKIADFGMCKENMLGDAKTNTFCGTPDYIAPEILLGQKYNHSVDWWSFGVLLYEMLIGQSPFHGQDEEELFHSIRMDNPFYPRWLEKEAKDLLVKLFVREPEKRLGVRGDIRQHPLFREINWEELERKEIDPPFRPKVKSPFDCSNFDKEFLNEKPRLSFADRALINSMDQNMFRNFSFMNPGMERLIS
Sequence of Serine/threonine-protein kinase Aurora (O14965 whole entry, looked up, the tested form may be a part): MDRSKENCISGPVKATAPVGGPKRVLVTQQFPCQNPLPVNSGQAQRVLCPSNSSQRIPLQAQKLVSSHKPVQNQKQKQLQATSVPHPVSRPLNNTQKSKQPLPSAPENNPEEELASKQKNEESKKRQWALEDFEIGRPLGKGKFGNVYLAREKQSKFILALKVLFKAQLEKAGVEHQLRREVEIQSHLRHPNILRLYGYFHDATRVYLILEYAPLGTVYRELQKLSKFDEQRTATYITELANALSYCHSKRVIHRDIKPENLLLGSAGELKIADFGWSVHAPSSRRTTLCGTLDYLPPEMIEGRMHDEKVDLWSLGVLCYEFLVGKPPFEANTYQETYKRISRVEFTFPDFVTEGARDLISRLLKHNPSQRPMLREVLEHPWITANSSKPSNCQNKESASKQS
Sequence of Serine/threonine-protein kinase Aurora (Q96GD4 whole entry, looked up, the tested form may be a part): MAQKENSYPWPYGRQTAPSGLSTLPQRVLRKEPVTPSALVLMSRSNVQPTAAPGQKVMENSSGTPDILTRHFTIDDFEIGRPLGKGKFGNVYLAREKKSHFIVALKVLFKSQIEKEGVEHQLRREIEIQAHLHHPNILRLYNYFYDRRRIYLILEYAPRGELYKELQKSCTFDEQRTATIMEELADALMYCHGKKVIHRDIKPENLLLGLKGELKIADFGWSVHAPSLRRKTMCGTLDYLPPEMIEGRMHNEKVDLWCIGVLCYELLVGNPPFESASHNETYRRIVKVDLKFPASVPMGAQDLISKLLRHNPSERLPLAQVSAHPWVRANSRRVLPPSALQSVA
Sequence of Serine/threonine-protein kinase Aurora (Q9UQB9 whole entry, looked up, the tested form may be a part): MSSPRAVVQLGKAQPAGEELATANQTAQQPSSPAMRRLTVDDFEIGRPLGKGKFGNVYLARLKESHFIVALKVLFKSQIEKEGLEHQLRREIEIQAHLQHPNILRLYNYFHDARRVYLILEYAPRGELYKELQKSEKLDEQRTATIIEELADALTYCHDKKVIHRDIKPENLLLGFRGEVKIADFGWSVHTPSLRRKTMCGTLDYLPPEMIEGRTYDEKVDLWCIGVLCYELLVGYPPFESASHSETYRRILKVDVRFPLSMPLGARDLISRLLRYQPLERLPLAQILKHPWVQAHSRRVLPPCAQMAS
Sequence of Serine/threonine-protein kinase ULK2 (Homo sapiens) (Q8IYT8 whole entry): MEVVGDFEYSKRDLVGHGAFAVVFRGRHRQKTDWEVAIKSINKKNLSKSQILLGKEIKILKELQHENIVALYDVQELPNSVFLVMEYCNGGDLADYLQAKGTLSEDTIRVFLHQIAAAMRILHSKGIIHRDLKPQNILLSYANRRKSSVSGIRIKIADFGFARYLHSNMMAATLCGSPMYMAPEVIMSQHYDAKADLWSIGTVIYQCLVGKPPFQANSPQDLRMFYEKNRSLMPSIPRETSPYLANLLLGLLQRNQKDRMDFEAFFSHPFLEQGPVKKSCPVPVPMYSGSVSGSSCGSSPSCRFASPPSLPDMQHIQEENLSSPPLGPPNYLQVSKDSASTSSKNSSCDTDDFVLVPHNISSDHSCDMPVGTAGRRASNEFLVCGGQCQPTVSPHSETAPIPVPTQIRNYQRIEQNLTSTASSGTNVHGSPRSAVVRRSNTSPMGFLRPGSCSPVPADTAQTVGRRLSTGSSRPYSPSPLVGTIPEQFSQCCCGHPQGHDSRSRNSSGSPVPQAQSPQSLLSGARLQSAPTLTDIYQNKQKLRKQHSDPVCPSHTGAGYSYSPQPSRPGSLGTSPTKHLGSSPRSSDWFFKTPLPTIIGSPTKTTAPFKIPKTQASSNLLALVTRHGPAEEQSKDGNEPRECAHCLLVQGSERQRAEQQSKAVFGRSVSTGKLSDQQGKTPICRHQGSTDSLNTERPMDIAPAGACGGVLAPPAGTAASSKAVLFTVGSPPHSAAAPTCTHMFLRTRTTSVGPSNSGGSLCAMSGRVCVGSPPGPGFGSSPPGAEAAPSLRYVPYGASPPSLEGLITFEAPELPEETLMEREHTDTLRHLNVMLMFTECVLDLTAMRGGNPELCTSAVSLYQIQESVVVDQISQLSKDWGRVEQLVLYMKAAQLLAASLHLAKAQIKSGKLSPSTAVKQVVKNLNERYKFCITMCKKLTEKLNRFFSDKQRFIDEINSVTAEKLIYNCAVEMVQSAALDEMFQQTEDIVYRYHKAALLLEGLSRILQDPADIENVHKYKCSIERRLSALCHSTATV
Sequence of Calcium/calmodulin-dependent protein kinase kinase 1 (Q8N5S9 whole entry, looked up): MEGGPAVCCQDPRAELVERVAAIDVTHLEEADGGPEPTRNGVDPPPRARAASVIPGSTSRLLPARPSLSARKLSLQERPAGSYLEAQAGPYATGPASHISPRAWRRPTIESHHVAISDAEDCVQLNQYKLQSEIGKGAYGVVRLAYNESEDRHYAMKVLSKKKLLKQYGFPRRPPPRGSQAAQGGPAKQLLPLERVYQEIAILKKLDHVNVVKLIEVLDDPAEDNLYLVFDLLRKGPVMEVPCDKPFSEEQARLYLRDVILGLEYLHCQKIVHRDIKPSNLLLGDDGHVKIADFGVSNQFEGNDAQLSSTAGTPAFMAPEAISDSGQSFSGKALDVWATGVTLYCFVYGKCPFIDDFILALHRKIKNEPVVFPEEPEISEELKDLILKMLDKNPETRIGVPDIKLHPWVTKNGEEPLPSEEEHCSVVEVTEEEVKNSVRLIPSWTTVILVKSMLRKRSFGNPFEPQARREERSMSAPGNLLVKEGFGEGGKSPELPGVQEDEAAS
Sequence of Serine/threonine-protein kinase Nek7 (Q8TDX7 whole entry, looked up): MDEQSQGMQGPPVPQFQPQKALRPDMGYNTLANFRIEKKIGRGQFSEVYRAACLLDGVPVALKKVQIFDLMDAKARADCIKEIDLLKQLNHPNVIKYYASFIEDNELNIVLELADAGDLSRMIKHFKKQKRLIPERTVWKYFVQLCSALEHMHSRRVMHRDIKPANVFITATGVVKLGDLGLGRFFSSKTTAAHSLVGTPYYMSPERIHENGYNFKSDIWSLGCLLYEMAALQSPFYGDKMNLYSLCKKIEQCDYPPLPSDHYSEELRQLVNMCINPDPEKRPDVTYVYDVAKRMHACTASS
Sequence of Tyrosine-protein kinase Fyn (P06241 2-537 limits assumed): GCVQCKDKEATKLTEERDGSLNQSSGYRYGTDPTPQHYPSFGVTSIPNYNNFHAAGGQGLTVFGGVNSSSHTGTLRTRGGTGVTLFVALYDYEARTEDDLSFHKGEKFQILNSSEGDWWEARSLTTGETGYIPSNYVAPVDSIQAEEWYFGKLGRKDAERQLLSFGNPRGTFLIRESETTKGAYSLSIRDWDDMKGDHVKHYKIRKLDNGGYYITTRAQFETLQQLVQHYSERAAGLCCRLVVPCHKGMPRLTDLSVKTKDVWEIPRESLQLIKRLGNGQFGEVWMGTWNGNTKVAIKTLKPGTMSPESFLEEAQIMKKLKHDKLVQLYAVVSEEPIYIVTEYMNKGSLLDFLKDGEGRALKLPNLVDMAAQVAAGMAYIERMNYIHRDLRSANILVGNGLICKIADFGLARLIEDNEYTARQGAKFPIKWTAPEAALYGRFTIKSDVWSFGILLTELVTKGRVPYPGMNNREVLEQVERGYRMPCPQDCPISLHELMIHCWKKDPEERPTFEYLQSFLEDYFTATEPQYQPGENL
Sequence of Cyclin-dependent kinase 9 (P50750 whole entry, the tested form may be a part): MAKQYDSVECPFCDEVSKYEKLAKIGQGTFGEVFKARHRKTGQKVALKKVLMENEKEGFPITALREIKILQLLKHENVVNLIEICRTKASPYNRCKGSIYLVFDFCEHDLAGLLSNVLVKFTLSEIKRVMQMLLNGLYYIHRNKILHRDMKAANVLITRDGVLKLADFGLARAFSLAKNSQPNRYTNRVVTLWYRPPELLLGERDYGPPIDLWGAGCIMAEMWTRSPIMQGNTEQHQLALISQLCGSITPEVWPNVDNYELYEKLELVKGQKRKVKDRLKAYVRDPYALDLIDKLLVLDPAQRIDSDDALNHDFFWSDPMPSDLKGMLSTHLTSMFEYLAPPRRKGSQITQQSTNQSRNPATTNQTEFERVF

CCOc1cc(N2CCC(O)CC2)ccc1Nc1ncc2c(n1)N(C)c1ccccc1C(=O)N2C
IC50 [1]: > 50 µM
IC50 [2]: > 50 µM
IC50 [3]: > 50 µM
IC50 [4]: > 50 µM
IC50 [5]: > 50 µM
IC50 [6]: > 50 µM
IC50 [7]: > 50 µM
inhibition [8]: 24%
inhibition [9]: 17%
inhibition [10]: -2.3%
inhibition [11]: 10.7%
inhibition [12]: 11.9%
inhibition [13]: -3.4%
inhibition [14]: 7.3%
inhibition [15]: 10.2%
inhibition [16]: 4.6%
inhibition [17]: -2.5%
inhibition at 10 µM [18]: -10.7%
inhibition [19]: -6.5%
inhibition [20]: 11.5%
inhibition [21]: 2%
concentration at 8 h [22]: 34 nM
Activity [23]: 31 mg/dL
